Laboratory results: paper PMC3149845 (The Journal of neuroscience : the official journal of the …, 2011)
Entries after “also recorded” stand apart in the source; their conditions may differ. Read-outs that look alike come from different tables or passages of the source. Peptide text beside a SMILES is read from it.

Legend:
hTas1R2/smTas1R3 = target: T1, hTas1R2/smTas1R3 (Homo sapiens, UniProt Q8TE23); assay: Ca2+ mobilization, mismatched receptor; assay type: cell-based, human/squirrel monkey; settings: aspartame 10mM, neotame 1mM, sucralose 2 mM, D-tryptophan 5mM, sucrose 150mM; vs control / wild type human receptor
T1 sequence (Q8TE23 20-839): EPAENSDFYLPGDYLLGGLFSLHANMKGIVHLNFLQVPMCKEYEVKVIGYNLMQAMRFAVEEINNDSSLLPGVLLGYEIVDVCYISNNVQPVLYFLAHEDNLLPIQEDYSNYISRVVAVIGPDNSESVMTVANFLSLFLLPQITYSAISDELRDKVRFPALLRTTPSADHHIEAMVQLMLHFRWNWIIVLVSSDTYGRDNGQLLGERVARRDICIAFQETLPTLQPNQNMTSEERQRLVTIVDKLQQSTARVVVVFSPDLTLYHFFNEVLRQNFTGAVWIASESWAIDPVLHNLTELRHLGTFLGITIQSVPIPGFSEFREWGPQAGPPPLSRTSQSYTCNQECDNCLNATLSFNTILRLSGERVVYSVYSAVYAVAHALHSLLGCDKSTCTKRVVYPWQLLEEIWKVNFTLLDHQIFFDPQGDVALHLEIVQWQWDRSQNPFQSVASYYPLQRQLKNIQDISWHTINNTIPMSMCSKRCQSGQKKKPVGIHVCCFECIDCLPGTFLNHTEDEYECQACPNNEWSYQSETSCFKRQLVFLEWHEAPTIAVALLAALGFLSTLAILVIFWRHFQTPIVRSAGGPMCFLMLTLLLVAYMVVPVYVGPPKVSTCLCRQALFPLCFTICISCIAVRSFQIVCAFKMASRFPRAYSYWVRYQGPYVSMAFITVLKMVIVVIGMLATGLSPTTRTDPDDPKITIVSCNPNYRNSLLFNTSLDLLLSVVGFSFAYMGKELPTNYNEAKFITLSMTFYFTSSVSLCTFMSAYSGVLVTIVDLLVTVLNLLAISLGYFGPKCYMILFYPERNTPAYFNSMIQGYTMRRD
How it was run: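 Transfected HEK293E cells (50,000/well; 0.06 μg Tas1R plasmid and 0.06 μg Gα16-gust44 per well) were medium-changed at 20 h, then loaded after 24 h with 3 μM Fluo-4 AM in HBSS/20 mM HEPES for 1 h. Tastant added 30 s into scan; fluorescence (ex 488/em 525 nm) read every 2 s for 150 s. ΔF/F normalized to the hTas1R2/hTas1R3 sucralose response; three independent experiments; unpaired t test.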

[1] = target: smTas1R2:T40S/L66V/S67I/E142D+smTas1R3 (Saimiri sciureus, UniProt A3QP08, E142D/L66V/S67I/T40S); assay: Ca2+ mobilization, mutated squirrel monkey receptor; assay type: cell-based, squirrel monkey (Saimiri sciureus); settings: aspartame 10mM, neotame 1mM, sucralose 2 mM; compared with smTas1R2/smTas1R3
[2] = target: smTas1R2:T40S/S67I/E142D+smTas1R3 (Saimiri sciureus, UniProt A3QP08, E142D/S67I/T40S); assay: as above; assay type: cell-based, squirrel monkey (Saimiri sciureus); settings: for calcium response to sweetener: aspartame 10mM, neotame 1mM, sucralose 2 mM, compared with smTas1R2/smTas1R3; for response in dose-response experiment: versus smTas1R2+smTas1R3; for Bottom (B) of sigmoid dose-response fit / Top (T) of sigmoid dose-response fit: ΔF/F normalized to maximum response of hTas1R2/hTas1R3 to neotame
smTas1R2:S67I+smTas1R3 = smTas1R2:S67I+smTas1R3 (Saimiri sciureus, UniProt A3QP08, S67I); assay: as above; assay type: cell-based, squirrel monkey (Saimiri sciureus); settings: aspartame 10mM, neotame 1mM, sucralose 2 mM; compared with smTas1R2/smTas1R3
smTas1R2:S67I+smTas1R3, sequence (A3QP08 20-834 S67I): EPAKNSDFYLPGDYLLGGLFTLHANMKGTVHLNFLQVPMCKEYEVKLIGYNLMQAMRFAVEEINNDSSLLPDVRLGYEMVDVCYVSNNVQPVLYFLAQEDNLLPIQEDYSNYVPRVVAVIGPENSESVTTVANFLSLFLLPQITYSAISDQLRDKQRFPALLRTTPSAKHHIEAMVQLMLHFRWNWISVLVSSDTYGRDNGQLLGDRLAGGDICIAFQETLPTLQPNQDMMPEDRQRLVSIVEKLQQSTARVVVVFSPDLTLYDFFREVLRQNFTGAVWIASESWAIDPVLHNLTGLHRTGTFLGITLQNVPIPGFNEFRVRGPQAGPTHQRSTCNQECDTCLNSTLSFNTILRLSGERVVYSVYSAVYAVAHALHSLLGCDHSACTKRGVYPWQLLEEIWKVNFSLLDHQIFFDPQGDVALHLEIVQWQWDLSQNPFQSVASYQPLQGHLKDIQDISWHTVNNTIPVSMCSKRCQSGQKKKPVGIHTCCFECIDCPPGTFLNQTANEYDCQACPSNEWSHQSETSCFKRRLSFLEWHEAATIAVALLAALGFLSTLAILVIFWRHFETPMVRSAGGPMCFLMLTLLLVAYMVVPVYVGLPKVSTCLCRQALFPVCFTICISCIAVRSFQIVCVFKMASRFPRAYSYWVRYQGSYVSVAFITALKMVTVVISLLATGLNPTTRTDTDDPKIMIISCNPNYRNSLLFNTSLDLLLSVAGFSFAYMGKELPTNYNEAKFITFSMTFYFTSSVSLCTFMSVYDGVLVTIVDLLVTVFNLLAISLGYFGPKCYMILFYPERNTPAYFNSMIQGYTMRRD

smTas1R2:T40S/S67I/E142D+smTas1R3, sequence (A3QP08 20-834 T40S/S67I/E142D): as the sequence (A3QP08 20-834 S67I) above, with T21S, E123D counted along it
smTas1R2:T40S/L66V/S67I/E142D+smTas1R3, sequence (A3QP08 20-834 T40S/L66V/S67I/E142D): as the sequence (A3QP08 20-834 S67I) above, with T21S, L47V, E123D counted along it

Compound	calcium response to sweetener (hTas1R2/smTas1R3)	calcium response to sweetener [1]	EC50 [2] [µM]	calcium response to sweetener [2]	response in dose-response experiment ([2]; dose-response)	Bottom (B) of sigmoid dose-response fit [2]	Top (T) of sigmoid dose-response fit [2]	calcium response to sweetener (smTas1R2:S67I+smTas1R3)	EC50 ([2]; HEK293E cells with Gα16-gust44, dose-response, calcium mobilization) [µM]
COC(=O)[C@H](Cc1ccccc1)NC(=O)[C@@H](N)CC(=O)O [aspartame, L-α-aspartly-L-phenylalanine methyl ester] (H-Asp-Phe-OMe)	able to respond; also recorded: reduced responses	significant responses	1200	significant responses	good response	−2.882	32.61	not able to recover	
COC(=O)[C@H](Cc1ccccc1)NC(=O)[C@H](CC(=O)O)NCCC(C)(C)C [neotame]	able to respond	significant responses		significant responses	good responses	−4.671	51.73	not able to recover	280
OC[C@H]1O[C@H](O[C@]2(CCl)O[C@H](CCl)[C@@H](O)[C@@H]2O)[C@H](O)[C@@H](O)[C@H]1Cl [sucralose]	reduced responses								
